ChEMBL document CHEMBL1151848, “Aryl nucleoside H-phosphonates. Part 16: synthesis and anti-HIV-1 activity of di-aryl nucleoside phosphotriesters” (Bioorg Med Chem, 2009)

Assays:
[1] = Chemical stability assessed as chemical hydrolysis half life in RPMI-1640 culture medium by HPLC analysis; type: physicochemical
In short: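 Chemical hydrolysis of the compounds was followed in RPMI-1640 medium alone.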

[2] = Cytotoxicity against human MT4 cells after 96 hrs by MTT assay; type: cell-based
In short: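 Exponentially growing mock-infected MT-4 cells were seeded at 1 × 10⁵ cells/ml in RPMI-1640 with 10% FCS, penicillin G and streptomycin. They were incubated with serial compound dilutions at 37 °C in humidified 5% CO₂, and viability was read by MTT after 96 h. CC50 is the concentration reducing viability by 50%, as the mean of three independent determinations.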

[3] = system: Human immunodeficiency virus 1; assay: Antiviral activity against HIV1 3B infected in human MT4 cells assessed as protection from virus-induced cytopathogenicity after 4 days by MTT assay; type: functional, organism-based; conditions: Human immunodeficiency virus 1, 3B, MT4, 96 h
In short: (§1)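 MT-4 cells, acutely infected at m.o.i. 0.01, were used to read inhibition of HIV-1-induced cytopathogenicity. Compounds were made as 100 mM DMSO stocks and diluted in culture medium. Viability was read by MTT. EC50 is the concentration giving 50% protection, as the mean (+SD) of three independent determinations.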

[4] = Selectivity index, ratio of CC50 for human MT4 cells to EC50 for HIV1 3B; type: toxicity, cell-based; conditions: read-out: Ratio CC50/EC50
[5] = system: Human immunodeficiency virus 1; assay: Antiviral activity against non-nucleoside reverse transcriptase inhibitor-resistant HIV1 bearing reverse transcriptase N119 (Y181C) mutation infected in human MT4 cells assessed as protection from virus-induced cytopathogenicity after 4 days by MTT assay; type: functional, organism-based; conditions: Human immunodeficiency virus 1, MT4, 96 h; in short: as §1
[6] = system: Human immunodeficiency virus 1; assay: Antiviral activity against non-nucleoside reverse transcriptase inhibitor-resistant HIV1 bearing reverse transcriptase A17 (K103N, Y181C) mutation infected in human MT4 cells assessed as protection from virus-induced cytopathogenicity after 4 days by MTT assay; type: functional, organism-based; conditions: Human immunodeficiency virus 1, MT4, 96 h; in short: as §1
[7] = system: Human immunodeficiency virus 1; assay: Antiviral activity against efavirenz-resistant HIV1 infected in human MT4 cells assessed as protection from virus-induced cytopathogenicity after 4 days by MTT assay; type: functional, organism-based; conditions: Human immunodeficiency virus 1, MT4, 96 h; in short: as §1
[8] = system: Human immunodeficiency virus 1; assay: Antiviral activity against azidothymidine-resistant HIV1 infected in human MT4 cells assessed as protection from virus-induced cytopathogenicity after 4 days by MTT assay; type: functional, organism-based; conditions: Human immunodeficiency virus 1, MT4, 96 h; in short: as §1
[9] = system: Human immunodeficiency virus 1; assay: Antiviral activity against MDR1-resistant HIV1 infected in human MT4 cells assessed as protection from virus-induced cytopathogenicity after 4 days by MTT assay; type: functional, organism-based; conditions: Human immunodeficiency virus 1, MT4, 96 h; in short: as §1

Row | SMILES | half-life [1] | CC50 at 96 h [2] | EC50 [3] | selectivity ratio [4] | EC50 [5] | EC50 [6] | EC50 [7] | EC50 [8] | EC50 [9]
1 | Cc1cn([C@H]2C[C@H](N=[N+]=[N-])[C@@H](COP(=O)(Oc3ccc(C#N)cc3)Oc3cccnc3)O2)c(=O)[nH]c1=O (some centres not stated) | 2.88 h | 58 µM | 0.02 µM | 2900 | 0.02 µM | 0.009 µM | 0.03 µM | 0.8 µM | 0.3 µM
2 | Nc1ncnc2c1ncn2[C@H]1CC[C@@H](COP(=O)(Oc2ccccc2)Oc2cccnc2)O1 (some centres not stated) | 88.8 h | > 100 µM | 23 µM | > 4 | 30 µM | 7 µM | 16 µM | 42 µM | 50 µM
3 | Cc1cn([C@H]2C[C@H](N=[N+]=[N-])[C@@H](COP(=O)(Oc3ccncc3)Oc3cccnc3)O2)c(=O)[nH]c1=O (some centres not stated) | 8.55 h | > 100 µM | 0.02 µM | > 5000 | 0.01 µM | 0.007 µM | 0.01 µM | 2.3 µM | 1.2 µM
4 | Cc1cn([C@H]2C[C@H](N=[N+]=[N-])[C@@H](COP(=O)(Oc3ccccc3)Oc3cccnc3Cl)O2)c(=O)[nH]c1=O (some centres not stated) | 16.1 h | ≥ 100 µM | 0.03 µM | > 3330 | 0.02 µM | 0.01 µM | 0.01 µM | 1.2 µM | 0.4 µM
5 | Nc1ncnc2c1ncn2[C@H]1CC[C@@H](CO)O1 |  | > 100 µM | 5.2 µM | > 19 |  |  |  |  | 
6 | Cc1cn([C@H]2C[C@H](N=[N+]=[N-])[C@@H](COP(=O)(Oc3ccccc3)Oc3ccncc3)O2)c(=O)[nH]c1=O (some centres not stated) | 12.8 h | > 100 µM | 0.01 µM | > 10000 | 0.01 µM | 0.008 µM | 0.01 µM | 0.4 µM | 0.1 µM
7 | Cc1ncccc1OP(=O)(OC[C@H]1O[C@@H](n2cc(C)c(=O)[nH]c2=O)C[C@@H]1N=[N+]=[N-])Oc1cccnc1C | 17.2 h | > 100 µM | 0.02 µM | > 5000 | 0.03 µM | 0.01 µM | 0.02 µM | 0.8 µM | 0.2 µM
8 | Cc1ccc(OP(=O)(OC[C@H]2O[C@@H](n3cc(C)c(=O)[nH]c3=O)C[C@@H]2N=[N+]=[N-])Oc2ccccc2)cn1 (some centres not stated) | 44.4 h | > 100 µM | 0.09 µM | > 1110 | 0.08 µM | 0.04 µM | 0.07 µM | 7 µM | 1.6 µM
9 | Cc1ccc(OP(=O)(OC[C@H]2O[C@@H](n3cc(C)c(=O)[nH]c3=O)C[C@@H]2N=[N+]=[N-])Oc2ccc(C)nc2)cn1 | 21.4 h | > 100 µM | 0.04 µM | > 2500 | 0.05 µM | 0.01 µM | 0.03 µM | 0.8 µM | 0.4 µM
10 | Cc1cn([C@H]2C[C@H](N=[N+]=[N-])[C@@H](COP(=O)(Oc3cccnc3)Oc3ccc(Cl)cc3Cl)O2)c(=O)[nH]c1=O (some centres not stated) | 6.6 h | > 100 µM | 0.01 µM | > 10000 | 0.01 µM | 0.008 µM | 0.01 µM | 0.4 µM | 0.1 µM
11 | Cc1ncccc1OP(=O)(OC[C@H]1O[C@@H](n2cc(C)c(=O)[nH]c2=O)C[C@@H]1N=[N+]=[N-])Oc1ccccc1 (some centres not stated) | 82.5 h | > 100 µM | 0.1 µM | > 1000 | 0.08 µM | 0.06 µM | 0.09 µM | 4.7 µM | 1.6 µM
12 | O=c1ccn([C@H]2CC[C@@H](COP(=O)(Oc3ccccc3)Oc3ccncc3)O2)c(=O)[nH]1 (some centres not stated) | 26.8 h | > 100 µM | 3 µM | > 33 | 4 µM | 2 µM | 2 µM | 60 µM | 38 µM
